Screening data from PubChem.
ARNT TACC3 PPI: disruptors of ARNT/TACC3 protein interaction, primary screen, biochemical, AlphaScreen, single concentration; inhibition, % at 9.99 µM; AID 623870, 2012; Transforming acidic coiled-coil-containing protein 3 (Homo sapiens), Q9Y6A5; AlphaScreen His-ARNT PAS-B/GST-TACC3 binding, luminescence; TACC3 fragment carries E629A point mutation; 0.66% of 390,000 active;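 active = mean inhibition of replicates at least 50% and at least half of replicates each reaching 50%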;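 note: 0% = complete ARNT plus TACC3 wells and 100% = ARNT alone without TACC3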
Tn6 DDE FP: inhibitors of Tn6 peptide binding to fibrin DD(E), primary screen, biochemical, fluorescence polarization, human fibrin, Tn6 probe. 0.21% of 370,000 active. Fibrinogen beta chain (Homo sapiens), P02675. Fibrin DD(E) TRITC-Tn6 fluorescence polarization displacement. inhibition, % at 8.3 µM;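 active = inhibition above a per-campaign cutoff: mean of compounds within control limits plus 3 SD, cut at about 15% in these data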;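 note: 0% = median of all compound wells on the plate and 100% = blocking peptide control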
Target sequence (P02675 whole entry, looked up): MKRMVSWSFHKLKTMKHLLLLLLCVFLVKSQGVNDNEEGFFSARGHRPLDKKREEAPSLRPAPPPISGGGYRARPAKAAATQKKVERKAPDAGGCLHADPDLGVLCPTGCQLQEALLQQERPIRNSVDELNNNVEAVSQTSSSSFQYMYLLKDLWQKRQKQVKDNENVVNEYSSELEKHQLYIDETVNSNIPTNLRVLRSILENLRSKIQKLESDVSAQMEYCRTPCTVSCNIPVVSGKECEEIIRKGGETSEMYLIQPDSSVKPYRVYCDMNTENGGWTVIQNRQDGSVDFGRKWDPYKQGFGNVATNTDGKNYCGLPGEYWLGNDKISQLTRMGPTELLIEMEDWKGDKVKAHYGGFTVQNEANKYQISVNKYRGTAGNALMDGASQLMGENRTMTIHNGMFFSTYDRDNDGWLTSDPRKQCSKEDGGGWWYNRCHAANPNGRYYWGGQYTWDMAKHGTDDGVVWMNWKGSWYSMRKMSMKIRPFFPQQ
DDE Tn7 FP inh: inhibitors of Tn7 peptide binding to fibrin DD(E), primary screen, biochemical, fluorescence polarization, human fibrin, Tn7 probe. AID 720508, 2013. Fibrinogen beta chain (Homo sapiens), P02675. FP displacement of FITC-Tn7 peptide from fibrin DD(E); 0% = median of compound wells per plate. inhibition, % at 8.3 µM. 0.13% of 370,000 active;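 active = inhibition above the mean of compounds falling within the control limits plus 3 SD of them, cut at about 14% in these data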;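 note: 0% = plate median of compound wells and 100% = 10 µM Aha-Tn7 peptide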
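assay system = human clot-derived fibrin DD(E) complex | quantity = Fibrin-DD(E) at 2 µM final | timing = 10 min preincubation, 3 h with tracer, room temperature | signal = fluorescence polarization | measure = percent inhibition | benchmarks = high control wells with 10 µM unlabelled Aha-Tn7 peptide (full inhibition) | replicates = singlicate testing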
CAL PDZ FP-1: CAL PDZ peptide-binding inhibitors, primary screen, biochemical, fluorescence polarization, Cer-tagged CAL PDZ, HTS. purified CAL PDZ, TMR-peptide fluorescence polarization, 1 h. 0.02% of 330,000 active. Golgi-associated PDZ and coiled-coil motif-containing protein (Homo sapiens), Q9HD26. AID 504414, 2011. inhibition, % at 20 µM;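 active = highest replicate inhibition of at least 40%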;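 note: plate controls were DMSO neutral control wells for no effect and unlabeled competitor peptide control wells for full effect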
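Control set: unlabelled peptide and DMSO controls / Material: purified CerCALP PDZ construct / Timing: 1 h incubation at room temperature before polarization reading / Doses: 20 µM, one dose / Detection: fluorescence polarization (mP)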
GRK2 inh: compounds blocking aptamer binding on GRK2 – biochemical, human GRK2, bead flow cytometry, HTS, primary screen | FAM-aptamer displacement from GRK2 | inhibition of aptamer binding, % at 10 µM | 0.59% of 330,000 active | AID 488847, 2010;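 active = inhibition of aptamer binding above 40%, roughly 3 SD of noise, on plates passing a quality check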;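 note: median bead fluorescence of bound FAM aptamer so fluorescent compounds give negative values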
CAL PDZ FP-2: untagged CAL PDZ binding inhibitors, primary screen, biochemical, fluorescence polarization, HTS; Golgi-associated PDZ and coiled-coil motif-containing protein (Homo sapiens), Q9HD26; purified CAL PDZ, TMR-peptide fluorescence polarization, 1 h; inhibition, % at 24.9 µM; 0.92% of 300,000 active;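 active = mean inhibition of at least 30% with at least half of replicates also reaching 30%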;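 note: 0% = DMSO neutral control and 100% = excess unlabeled competitor peptide PRC23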
GRK2 inh confirm: GRK2 aptamer-displacing inhibitors, retest, confirmation, biochemical, cherry pick 1, bead flow cytometry | shares compounds with GRK2 inh | bead-bound GRK2, FAM-aptamer displacement | aptamer displacement, % at 10 µM | 4% of 2,000 active;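 active = aptamer displacement above 40%, near three times the noise of non-fluorescent compounds, on plates passing quality checks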;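 note: negative values mostly reflect intrinsic compound fluorescence rather than true enhancement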
Aptamer quench SP: counter-screen for GRK2 aptamer inhibitors: fluorescent aptamer quenchers | fluorescence response (% of DMSO), % at 10 µM | shares compounds with GRK2 inh | Carboxyfluorescein RNA aptamer on beads, flow cytometry quenching; stronger effect = lower value | 2,000 tested, under 10 active | AID 504580;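 active = compounds that quench the bead-bound fluorescent RNA probe, cutting fluorescence to under half of the solvent control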;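 note: counterscreen run without GRK2 so only probe quenching by compound is measured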
GRK2 CP2: GRK2 aptamer-displacing inhibitors, hit retest, confirmation, biochemical, cherry pick 2, bead flow cytometry | shares compounds with GRK2 inh | bead-bound GRK2, FAM-aptamer displacement | inhibition of aptamer binding, % at 10 µM | 360 tested, under 10 active;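 active = inhibition of aptamer binding above 40%, about triple the noise seen with nonglowing compounds, on plates passing quality control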;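 note: negative values mostly come from compounds that fluoresce themselves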
FAM quench CP2: quenches fluorescent RNA aptamer, GRK2 hit artifact; shares compounds with GRK2 inh; carboxyfluorescein RNA aptamer beads, flow cytometry quenching; stronger effect = lower value; fluorescence response vs DMSO, % at 10 µM; 360 tested, under 10 active;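 active = response vs DMSO under 50%, meaning signal dropped by over half, treated as fluorescence quencher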;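 note: labelled aptamer on streptavidin beads without GRK2 as a quench counter-screen; 100% = bead fluorescence of DMSO wells and lower means quenching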
Starred values were filed as active, the others as inactive; x = no result shown. The list is not random: actives were taken first. Their share in the collection is about 1.8%.

SMILES	ARNT TACC3 PPI	Tn6 DDE FP	DDE Tn7 FP inh	CAL PDZ FP-1	GRK2 inh	CAL PDZ FP-2	GRK2 inh confirm	Aptamer quench SP	others
CCOc1ccccc1-n1c(SCC(N)=O)nnc1-c1ccccc1	8	4	10	1	1	12	x	x
Cc1cc(Cl)ccc1N(CC(=O)NCc1ccc2c(c1)OCO2)S(C)(=O)=O	23	-7	5	-1	100*	1	3	99
Cc1cc(NC(=O)C2CCN(S(=O)(=O)c3cnc[nH]3)CC2)ccc1Br	-2	-3	-2	-3	43*	-2	-1	100
Cc1cccc(C)c1-n1c(C)nn(-c2ncc(C(F)(F)F)cc2Cl)c1=O	-11	-2	3	-1	90*	7	2	96
O=C(NCc1ccccc1F)[C@@H]1[C@@H](CO)[C@@H]2Cn3c(cccc3=O)[C@@H]2N1C(=O)CC1CC1	-4	x	x	x	x	x	x	x
COc1ccc(C(C(=O)Nc2ccc(F)cc2)N2CCN(CC(=O)N3CCCC3)CC2)cc1 (stereo not drawn)	x	7	-2	x	x	x	x	x
CC[C@H](C)/C=C/C1=CC2=C(Cl)C(=O)[C@@]3(C)OC(=O)C(C(=O)[C@H](C)[C@@H](C)O)=C3C2=CO1	6	x	x	17	69*	9	3	104
O=C(c1ccc(=O)oc1)N1CCOCC1	1	2	1	-2	87*	-2	35	110
CCN1CCN(c2cc(N3CCN(C(=O)c4ccco4)CC3)c3c4c(onc24)-c2ccccc2C3=O)CC1	43	x	x	-3	0	-13	x	x
Cc1noc(C)c1NC(=O)Nc1ccc2c(c1)C(=O)N([C@H](C)CO)C[C@@H](C)[C@@H](CN(C)Cc1ccncc1)OCCCC[C@@H](C)O2	-3	x	x	x	x	x	x	x
Cc1ccccc1NC(=O)CCCNC(=O)c1ccc(Cl)cc1	16	-2	-3	1	1	4	x	x
O=C(C[C@H]1CC[C@@H]2[C@H](COC[C@H](O)CN2Cc2ccc3c(c2)OCO3)O1)N1CCCCC1	5	x	x	x	x	x	x	x
CCOC(=O)c1cccc(NC(=O)CNC(=O)C2CCCCC2)c1	9	1	3	-1	54*	-3	-1	97
O=C(C[C@@H]1CC[C@@H](NC(=O)Nc2cc(F)ccc2F)[C@H](CO)O1)NCc1ccncn1	-7	x	x	x	x	x	x	x
COc1ccc(S(=O)(=O)N(C)CC(=O)NCc2ccc3c(c2)OCO3)cc1	1	7	3	-3	0	4	x	x
Cc1cc(C(=O)N/N=C/c2cccc([N+](=O)[O-])c2)c(C)n1-c1ccccc1	-4	0	-6	-1	3	-5	x	x
Cc1ccc2nc(/C(C#N)=C\c3ccc([N+](=O)[O-])o3)[nH]c2c1	-12	-3	8	2	26	0	0	109
Cc1nc(SCc2ccc(OCCC(C)C)cc2)n[nH]1	1	-3	13	-2	100*	-2	2	95
O=C1NC(=O)/C(=C/c2ccco2)N1	-6	4	3	0	0	-3	x	x
CO[C@@H]1CN(C)C(=O)c2ccc(NS(C)(=O)=O)cc2OC[C@@H](C)N(Cc2nccs2)C[C@H]1C	-4	x	x	x	x	x	x	x
COCCNC(=O)c1cc2cc(Br)cc(OC)c2oc1=O	0	-2	-3	-2	2	-1	x	x
O=C(O)c1cc(-c2ccc(/C=C3\NC(=O)N(c4ccc(Cl)cc4)C3=O)o2)ccc1Cl	x	1	-2	-4	50*	1	25	109
Cc1ccc2c(c1)/C(=C/c1ccco1)C(=O)N2	8	1	-1	-1	94*	1	0	98
COc1cccc(NC(=O)C2(S(=O)(=O)c3ccc(Cl)cc3)CC2)c1	-5	0	-2	-2	4	-3	x	x	GRK2 CP2=-14;FAM quench CP2=101
Cc1noc(C)c1NC(=O)N[C@H]1CC[C@@H](CCNC(=O)C2CCOCC2)O[C@@H]1CO	9	x	x	x	x	x	x	x
SMILES	ARNT TACC3 PPI	Tn6 DDE FP	DDE Tn7 FP inh	CAL PDZ FP-1	GRK2 inh	CAL PDZ FP-2	GRK2 inh confirm	Aptamer quench SP	others
COc1cccc(CN2CC(C(=O)NCCCCc3ccccn3)CCC2=O)c1 (stereo not drawn)	0	4	-5	1	0	-5	x	x
O=C(O)/C=C/C(=O)Nc1ccc(Cc2ccc(NC(=O)/C=C/C(=O)O)cc2)cc1	0	6	0	-1	40	-1	1	94
COc1cc2c(C(=O)NC3CCCCCC3)cn(C)c(=O)c2cc1OC	-12	2	4	-1	1	-3	x	x
CCOc1ccc(Cl)cc1CSc1n[nH]c(CC)n1	2	2	-5	-2	61*	x	-14	101
CCCC(=O)NCc1ccc2c(c1)cc(C)n2C	-4	4	0	0	22	0	x	x
Cc1ccc2[nH]c(CNC(=O)C3CCCCC3)cc2c1	2	-9	5	0	60*	-4	6	101
O=C1/C(=C/C=C/c2ccco2)SC(=S)N1NS(=O)(=O)c1ccccc1	x	-2	3	0	95*	-3	9	96
Cc1sc2nc(SCC(=O)Nc3cccc(S(N)(=O)=O)c3)[nH]c(=O)c2c1C	-7	-2	-4	-2	5	-5	x	x
